Columns and labels:
Assay type in all cases: functional
A-431 [1] = test: Cytotoxicity against human A431 cells at 100 uM after 72 hrs by MTT assay; conditions: A-431, 72 h
Outline: (§1)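 Log-phase cells in DMEM with 10% FBS (37 °C, 5% CO2) were plated in duplicate at 2500–4000 cells/well. Agent was added 24 h later at a fixed final concentration of 100 µM and left for 72 h continuous exposure. Read-out was MTT absorbance at 540 nm, expressed as percent growth inhibition, where 100% means total growth inhibition.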

[2] = Cytotoxicity against human SJG2 cells at 100 uM after 72 hrs by MTT assay; conditions: SJ-G2, 72 h; outline: as §1
HT-29 [3] = test: Cytotoxicity against human HT29 cells at 100 uM after 72 hrs by MTT assay; conditions: HT-29, 72 h; outline: as §1
MCF7 [4] = test: Cytotoxicity against human MCF7 cells at 100 uM after 72 hrs by MTT assay; conditions: MCF7, 72 h; outline: as §1
[5] = Cytotoxicity against human BE2C cells at 100 uM after 72 hrs by MTT assay; conditions: BE(2)-C; outline: as §1
NCI-H460 [6] = test: Cytotoxicity against human H460 cells at 100 uM after 72 hrs by MTT assay; conditions: NCI-H460, 72 h; outline: as §1
A2780 [7] = test: Cytotoxicity against human A2780 cells at 100 uM after 72 hrs by MTT assay; conditions: A2780, 72 h; outline: as §1
DU-145 [8] = test: Cytotoxicity against human DU145 cells at 100 uM after 72 hrs by MTT assay; conditions: DU-145, 72 h; outline: as §1
SW480 [9] = test: Cytotoxicity against human SW480 cells at 100 uM after 72 hrs by MTT assay; conditions: SW480, 72 h; outline: as §1
MCF7 [10] = test: Cytotoxicity against human MCF7 cells after 72 hrs by MTT assay; conditions: MCF7, 72 h
Outline: (§2)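 Cells were grown in DMEM with 10% FBS, bicarbonate, penicillin/streptomycin and 4 mM glutamine at 37 °C under 5% CO2. Log-phase cells were plated in duplicate at 2500–4000 cells/well. After 24 h, medium with or without agent was added (stocks in DMSO or water). Growth inhibition was read by MTT at 540 nm after 72 h continuous exposure. Values are means (SEM) of 3–6 experiments.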

NCI-H460 [11] = test: Cytotoxicity against human H460 cells after 72 hrs by MTT assay; conditions: NCI-H460, 72 h; outline: as §2
SW480 [12] = test: Cytotoxicity against human SW480 cells after 72 hrs by MTT assay; conditions: SW480, 72 h; outline: as §2
[13] = Cytotoxicity against human BE2C cells after 72 hrs by MTT assay; conditions: BE(2)-C
Outline: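 Cells cultured in DMEM with 10% FBS, bicarbonate, penicillin, streptomycin and 4 mM glutamine at 37 °C, 5% CO2. Log-phase cells plated in duplicate at 2500–4000/well; test agent (DMSO stock) added 24 h later. After 72 h continuous exposure, MTT read at 540 nm; means of 3–6 experiments.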

A-431 [14] = test: Cytotoxicity against human A431 cells after 72 hrs by MTT assay; conditions: A-431, 72 h; outline: as §2
DU-145 [15] = test: Cytotoxicity against human DU145 cells after 72 hrs by MTT assay; conditions: DU-145, 72 h; outline: as §2
HT-29 [16] = test: Cytotoxicity against human HT29 cells after 72 hrs by MTT assay; conditions: HT-29, 72 h; outline: as §2
[17] = Cytotoxicity against human SJG2 cells after 72 hrs by MTT assay; conditions: SJ-G2, 72 h; outline: as §2
A2780 [18] = test: Cytotoxicity against human A2780 cells after 72 hrs by MTT assay; conditions: A2780, 72 h; outline: as §2

Row | SMILES | inhibition at 100 µM (A-431 [1]) [%] | inhibition at 100 µM [2] [%] | inhibition at 100 µM (HT-29 [3]) [%] | inhibition at 100 µM (MCF7 [4]) [%] | inhibition at 100 µM [5] [%] | inhibition at 100 µM (NCI-H460 [6]) [%] | inhibition at 100 µM (A2780 [7]) [%] | inhibition at 100 µM (DU-145 [8]) [%] | inhibition at 100 µM (SW480 [9]) [%] | GI50 (MCF7 [10]) [µM] | GI50 (NCI-H460 [11]) [µM] | GI50 (SW480 [12]) [µM] | GI50 [13] [µM] | GI50 (A-431 [14]) [µM] | GI50 (DU-145 [15]) [µM] | GI50 (HT-29 [16]) [µM] | GI50 [17] [µM] | GI50 (A2780 [18]) [µM]
1 | COc1ccc(CN2C(=O)[C@@H]3[C@H](C2=O)[C@@H]2CC[C@H]3O2)cc1 | 14 | 11 | 45 | 64 | 29 | 23 | 20 | < 10 | 24 |  |  |  |  |  |  |  |  | 
2 | C=CCN1C(=O)[C@@H]2[C@H](C1=O)[C@@H]1CC[C@H]2O1 | 32 | 2 | 19 | 96 | 62 | 20 | 67 | 15 | 50 | 80 |  |  |  |  |  |  |  | 
3 | O=C1[C@@H]2[C@H](C(=O)N1c1ccc(O)cc1)[C@@H]1CC[C@H]2O1 | 27 | 44 | 47 | 22 | 14 | 12 | 15 | < 10 | 21 |  |  |  |  |  |  |  |  | 
4 | CC(C)(CO)N1C(=O)[C@@H]2[C@H](C1=O)[C@@H]1CC[C@H]2O1 | < 10 | < 10 | < 10 | < 10 | < 10 | < 10 | < 10 | < 10 | < 10 |  |  |  |  |  |  |  |  | 
5 | CCCCCCN1C(=O)[C@@H]2[C@H](C1=O)[C@@H]1CC[C@H]2O1 | < 10 | < 10 | < 10 | < 10 | < 10 | < 10 | < 10 | < 10 | < 10 |  |  |  |  |  |  |  |  | 
6 | O=C1[C@@H]2[C@H](C(=O)N1CCCN1CCOCC1)[C@@H]1CC[C@H]2O1 | < 10 | < 10 | < 10 | < 10 | < 10 | < 10 | < 10 | < 10 | < 10 |  |  |  |  |  |  |  |  | 
7 | O=C1[C@@H]2[C@H](C(=O)N1CC1CO1)[C@@H]1CC[C@H]2O1 (stereo partly drawn) | 40 | 25 | 25 | 10 | 20 | 17 | 40 | 22 | 30 |  |  |  |  |  |  |  |  | 
8 | O=C1[C@@H]2[C@H](C(=O)N1C1CCCCC1)[C@@H]1CC[C@H]2O1 | < 10 | < 10 | < 10 | < 10 | < 10 | < 10 | < 10 | < 10 | < 10 |  |  |  |  |  |  |  |  | 
9 | CCCCCCCCCCCCCCCCCCN1C(=O)[C@@H]2[C@H](C1=O)[C@@H]1CC[C@H]2O1 | < 10 | < 10 | < 10 | < 10 | < 10 | < 10 | < 10 | < 10 | < 10 |  |  |  |  |  |  |  |  | 
10 | O=C1OC(=O)C2C3CCC(O3)C12 (stereo not drawn) [DEMETHYL-CANTHARIDIN] |  |  |  |  |  |  |  |  |  | 68 | 45 | 44 | 43 | 31 | 28 | 57 | 23 | 38
11 | CCN1C(=O)[C@@H]2[C@H](C1=O)[C@@H]1CC[C@H]2O1 | < 10 | < 10 | < 10 | < 10 | < 10 | < 10 | < 10 | < 10 | < 10 |  |  |  |  |  |  |  |  | 
12 | O=C(O)c1ccc(N2C(=O)[C@@H]3[C@H](C2=O)[C@@H]2CC[C@H]3O2)cc1 | < 10 | < 10 | < 10 | < 10 | < 10 | < 10 | < 10 | < 10 | < 10 |  |  |  |  |  |  |  |  | 
13 | O=C1[C@@H]2[C@H](C(=O)N1CC(O)CO)[C@@H]1CC[C@H]2O1 (stereo partly drawn) | 60 | 27 | 39 | > 100 | 73 | 32 | > 100 | 67 | 69 | 46 | > 100 | 62 |  | > 100 | > 100 | > 100 | > 100 | 59
14 | C[C@@]12C(=O)OC(=O)[C@]1(C)[C@H]1CC[C@@H]2O1 [CANTHARIDIN] |  |  |  |  |  |  |  |  |  | 7.5 | 3.3 | 4.5 | 3.7 | 2.9 | 2.1 | 3.2 | 1.7 | 4.4
15 | O=C1[C@@H]2[C@H](C(=O)N1CCCN1C(=O)[C@@H]3[C@H](C1=O)[C@@H]1CC[C@H]3O1)[C@@H]1CC[C@H]2O1 | 10 | 10 | 10 | 52 | 10 | 18 | 31 | 13 | 16 |  |  |  |  |  |  |  |  | 
16 | CCCCN1C(=O)[C@@H]2[C@H](C1=O)[C@@H]1CC[C@H]2O1 | < 10 | < 10 | < 10 | < 10 | < 10 | < 10 | < 10 | < 10 | < 10 |  |  |  |  |  |  |  |  | 

— ChEMBL document CHEMBL1149648, “Norcantharimides, synthesis and anticancer activity: Synthesis of new norcantharidin analogues and their anticancer evaluation” (2007)
